Consider 22 compounds from ChEMBL document CHEMBL1148871, “Novel potent antimitotic heterocyclic ketones: synthesis, antiproliferative activity, and structure-activity relationships” (Bioorg Med Chem Lett, 2007).

One assay has as its system CCRF-CEM. The assay is described as follows: Antiproliferative activity against human CEM cells. It counts as functional, cell-based.
For another assay, the system named is DU-145. The assay is described as follows: Antiproliferative activity against human DU145 cells. It counts as functional, cell-based.
Another assay has as its system PC-3. In words: Antiproliferative activity against human PC3 cells. It counts as functional, cell-based.
The subject of a further assay is MCF7. The assay is described as follows: Antiproliferative activity against human MCF7 cells. It counts as functional, cell-based.
The nature of assay [1]: Antiproliferative activity against human DND1 cells. In kind it is functional, cell-based.
The subject of a further assay is Bel-7402. In words: Antiproliferative activity against human Bel7402 cells. In kind it is functional, cell-based.
Another assay relates to MOLT-3. The assay is described as follows: Antiproliferative activity against human Molt3 cells. It counts as functional, cell-based.
The target of assay [2] is T1, Tubulin (Homo sapiens) (UniProt P68371+Q9H4B7+P0DPH7+P68366+Q13509+Q71U36+P04350+Q3ZCM7+P07437+P68363+Q9BQE3+Q6PEY2+Q13885+Q9BVA1+Q9BUF5). The assay is described as follows: Inhibition of tubulin polymerization. It counts as protein-complex assay. The gist of the method:
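Purified […] in reaction buffer with GTP and Mg²⁺ was incubated for assembly with or without test compound (1–5 uM), with vincristine or paclitaxel (20 uM) as controls. Assembly was read as OD at 340 nm every 2 min. Each point is the mean of two independent experiments.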

Assay [3] addresses T1, Tubulin (Homo sapiens). In words: Inhibition of tubulin polymerization at 20 uM. In kind it is protein-complex assay.

Structures are written as SMILES.

A word on the IC50: it is the concentration at which inhibition is half-maximal. Low readings indicate higher potency, high ones lower potency. Consider `COc1ccc(C(=O)c2ccc3c(ccn3C)c2)cc1OC`, for which the IC50 in the assay with CCRF-CEM amounted to 1.69 µM.

Take `CCn1c2ccccc2c2cc(C(=O)c3ccc(OC)nc3OC)ccc21`: in the assay with CCRF-CEM, 0.555 µM corresponded to half-maximal inhibition (IC50).

As for `COc1ccc(C(=O)c2ccc3c(ccn3C)c2)cc1`, inhibition in the assay on CCRF-CEM was half-maximal at 1.13 µM (IC50).

In the assay on CCRF-CEM, `COc1cc(C(=O)c2cccc3ccn(C)c23)cc(OC)c1OC` displayed an IC50 of 0.307 µM.

Take `COc1cc(C(O)c2ccc3c(ccn3C)c2)cc(OC)c1OC` (centres undefined): the 50% inhibitory concentration (IC50) in the assay on DU-145 was determined as 0.103 µM; with PC-3 it was 0.117 µM; in the assay on MCF7, 0.044 µM; in [1] it was 0.059 µM; with CCRF-CEM, 0.059 µM; in the assay on Bel-7402, 0.088 µM. In the assay with MOLT-3, this compound registered an IC50 of 0.038 µM.

`COc1ccc(C(=O)c2ccc3c(ccn3C)c2)c(OC)n1` registered a half-maximal inhibitory concentration (IC50) in the assay on CCRF-CEM of 1.01 µM.

As to `CCn1c2ccccc2c2cc(NS(=O)(=O)c3cc(OC)ccc3OC)ccc21`, the half-maximal inhibitory concentration (IC50) in the assay with CCRF-CEM was found to be 0.061 µM.

Turning to `COc1cc(C(=O)c2ccc3ccn(C)c3c2)cc(OC)c1OC`, the IC50 in the assay with DU-145 was 0.075 µM; in the assay on PC-3 it was 0.075 µM; in the assay with MCF7 it was 0.024 µM; in assay [1], 0.027 µM; in the assay on CCRF-CEM, 0.03 µM; in the assay on Bel-7402, 0.027 µM. In the assay on MOLT-3, this compound yielded a concentration for half-maximal inhibition (IC50) of 0.018 µM.

Regarding `COc1cc(C(=O)c2ccc3sccc3c2)cc(OC)c1OC`, the IC50 in the assay on CCRF-CEM was 0.303 µM.

On to `CCn1c2ccccc2c2cc(NS(=O)(=O)c3cc(OC)c(OC)c(OC)c3)ccc21`, for which the IC50 turned out to be 0.603 µM with DU-145; 0.201 µM with PC-3; 0.089 µM with MCF7; 0.089 µM in assay [1]; 0.056 µM with CCRF-CEM; 0.201 µM with Bel-7402. Besides, in the assay with MOLT-3, the midpoint of inhibition, the IC50, lay at 0.02 µM.

As for `COc1cc(OC)cc(C(=O)c2ccc3c(ccn3C)c2)c1`, inhibition in the assay with CCRF-CEM was half-maximal at 1.69 µM (IC50).

As to `CCn1c2ccccc2c2cc(C(=O)c3cc(OC)c(OC)c(OC)c3)ccc21`, the 50% inhibitory concentration (IC50) worked out at 0.039 µM in the assay on DU-145; 0.103 µM with PC-3; 0.026 µM with MCF7; 0.021 µM in assay [1]; 0.09 µM in the assay on CCRF-CEM; 0.09 µM in the assay on Bel-7402. Also, half-maximal inhibition in the assay with MOLT-3 (IC50) was put at 0.051 µM. Further, on Tubulin (Homo sapiens) [2], the Activity entry is “Dose-dependent effect”.

Consider `COc1ccc(C(=O)c2ccc3c(ccn3C)c2)c(OC)c1`, for which the IC50 is 0.034 µM in the assay with DU-145; 0.203 µM in the assay with PC-3; 0.085 µM in the assay on MCF7; 0.118 µM in assay [1]; 0.102 µM in the assay with CCRF-CEM; 0.044 µM with Bel-7402. In the assay with MOLT-3, 0.024 µM corresponded to half-maximal inhibition (IC50).

In the case of `CCn1c2ccccc2c2cc(NS(=O)(=O)c3ccc(OC)cc3OC)ccc21`, the concentration for half-maximal inhibition (IC50) in the assay on CCRF-CEM is 0.057 µM.

Consider `COc1ccc(/C=C\c2cc(OC)c(OC)c(OC)c2)cc1O` [COMBRETASTATIN A4], for which half-maximal inhibition in assay [1] (IC50) required 0.0025 µM.

For the compound `COc1cc(C(=O)c2ccc3occc3c2)cc(OC)c1OC`, the IC50 with CCRF-CEM was determined as 0.288 µM.

The inhibition is the percentage by which the read-out fell short of the control. Low readings indicate little suppression, high ones strong suppression. On Tubulin (Homo sapiens) [3], `CC[C@]1(O)C[C@H]2CN(CCc3c([nH]c4ccccc34)[C@@](C(=O)OC)(c3cc4c(cc3OC)N(C=O)[C@H]3[C@@](O)(C(=O)OC)[C@H](OC(C)=O)[C@]5(CC)C=CCN6CC[C@]43[C@@H]65)C2)C1` displayed an inhibition of 87%.

The compound `COc1ccc(OC)c(C(=O)c2ccc3c(ccn3C)c2)c1` showed a 50% inhibitory concentration (IC50) in the assay on CCRF-CEM of 2.37 µM.

Turning to `COc1cc(C(=O)c2ccc3[nH]ccc3c2)cc(OC)c1OC`, the IC50 with CCRF-CEM was determined as 0.225 µM.

Turning to `COc1cc(C(=O)c2ccc3c(ccn3C)c2)cc(OC)c1OC`, the concentration for half-maximal inhibition (IC50) amounted to 0.026 µM with DU-145; 0.025 µM in the assay with PC-3; 0.0092 µM in the assay with MCF7; 0.015 µM in assay [1]; 0.018 µM with CCRF-CEM; 0.021 µM with Bel-7402. Moreover, in the assay with MOLT-3, half-maximal inhibition (IC50) required 0.018 µM.

As to `CCn1c2ccccc2c2cc(C(O)c3cc(OC)c(OC)c(OC)c3)ccc21` (centres undefined), the IC50 in the assay with CCRF-CEM worked out at 0.192 µM.

In [1], `COc1cc([C@@H]2c3cc4c(cc3C(O)[C@H]3COC(=O)[C@H]23)OCO4)cc(OC)c1OC` (single isomer, unassigned) [PODOFILOX] gave a half-inhibitory concentration (IC50) of 0.012 µM.
